Assay results published in ChEMBL document CHEMBL1157665, “Novel 4-thiazolidinone derivatives as potential antifungal and antibacterial drugs” (2010).
≈ marks a conversion by molar mass, not a printed value.

Legend:
[1] = test system: Talaromyces funiculosus; test: Antifungal activity against Penicillium funiculosum ATCC 36839 after 72 hrs by serial sub-cultivation method; type: functional; settings: ATCC 36839, 72 h
Method in brief: (§1)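 MFC was found by serial sub-cultivation of 2 µl into plates holding 100 µl broth per well, then incubation 72 h at 28 °C. MFC is the lowest concentration with no visible growth, taken as 99.5% killing of the original inoculum. Spore inocula came from malt agar cultures washed with 0.85% saline and 0.1% Tween 80.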

[2] = test system: Micrococcus flavus; test: Antibacterial activity against Micrococcus flavus ATCC 10240 after 24 hrs; type: functional; settings: ATCC 10240, 24 h
Method in brief: (§2)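 Broth microdilution MIC in 96-well plates. Compounds in LB broth with bacterial inoculum of 1.0 × 10^4 cfu per well, from suspensions adjusted with sterile saline to 1.0 × 10⁵ CFU/ml. Incubated 24 h at […] as printed. MIC taken as the lowest concentration with no visible growth under the binocular microscope. OD at 655 nm also read against blank. Streptomycin and ampicillin as positive controls. Duplicate, repeated three times.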

[3] = test system: Proteus mirabilis; test: Antibacterial activity against Proteus mirabilis after 24 hrs; type: functional; method in brief: as §2
[4] = test system: Talaromyces funiculosus; test: Antifungal activity against Penicillium funiculosum ATCC 36839 after 72 hrs by serial dilution method; type: functional; settings: ATCC 36839, 72 h
Method in brief: (§3)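 Fungi were kept on malt agar at 4 °C and sub-cultured monthly. Spores were washed off the agar with sterile 0.85% saline containing 0.1% Tween 80 (v/v). Modified microdilution in 96-well plates. MIC is the lowest concentration with no visible growth under the binocular microscope. Inoculum checked on malt agar for contamination and validity.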

[5] = test system: Staphylococcus aureus; test: Antibacterial activity against Staphylococcus aureus ATCC 6538 after 72 hrs by serial sub-cultivation method; type: functional; settings: ATCC 6538, 72 h
Method in brief: (§4)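 MBC was found by serial sub-cultivation of 2 µl from the MIC wells into plates holding 100 µl broth per well, then incubation for 72 h. MBC is the lowest concentration with no visible growth, i.e. 99.5% killing of the original inoculum. Bacterial inoculum was 1.0 × 10^4 cfu per well in LB broth. Duplicate, repeated three times.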

[6] = test system: Pseudomonas aeruginosa; test: Antibacterial activity against Pseudomonas aeruginosa ATCC 27853 after 72 hrs by serial sub-cultivation method; type: functional; settings: ATCC 27853, 72 h; method in brief: as §4
[7] = test system: Aspergillus flavus; test: Antifungal activity against Aspergillus flavus ATCC 9643 after 72 hrs by serial dilution method; type: functional; settings: ATCC 9643, 72 h; method in brief: as §3
[8] = test system: Proteus mirabilis; test: Antibacterial activity against Proteus mirabilis after 72 hrs by serial sub-cultivation method; type: functional; method in brief: as §4
[9] = test system: Listeria monocytogenes; test: Antibacterial activity against Listeria monocytogenes NCTC 7973 after 24 hrs; type: functional; settings: NCTC 7973, 24 h; method in brief: as §2
[10] = test system: Escherichia coli; test: Antibacterial activity against Escherichia coli ATCC 35210 after 72 hrs by serial sub-cultivation method; type: functional; settings: ATCC 35210, 72 h; method in brief: as §4
[11] = test system: Listeria monocytogenes; test: Antibacterial activity against Listeria monocytogenes NCTC 7973 after 72 hrs by serial sub-cultivation method; type: functional; settings: NCTC 7973, 72 h; method in brief: as §4
[12] = test system: Aspergillus fumigatus; test: Antifungal activity against Aspergillus fumigatus plant isolate after 72 hrs by serial dilution method
[13] = test system: Micrococcus flavus; test: Antibacterial activity against Micrococcus flavus ATCC 10240 after 72 hrs by serial sub-cultivation method; type: functional; settings: ATCC 10240, 72 h; method in brief: as §4
[14] = test system: Aspergillus versicolor; test: Antifungal activity against Aspergillus versicolor ATCC 11730 after 72 hrs by serial dilution method; type: functional; settings: ATCC 11730, 72 h; method in brief: as §3
[15] = test system: Penicillium ochrochloron; test: Antifungal activity against Penicillium ochrochloron ATCC 9112 after 72 hrs by serial dilution method; type: functional; settings: ATCC 9112, 72 h; method in brief: as §3
[16] = test system: Aspergillus fumigatus; test: Antifungal activity against Aspergillus fumigatus plant isolate after 72 hrs by serial sub-cultivation method
[17] = test system: Trichoderma viride; test: Antifungal activity against Trichoderma viride IAM 5061 after 72 hrs by serial dilution method; type: functional; settings: IAM 5061, 72 h; method in brief: as §3
[18] = test system: Trichoderma viride; test: Antifungal activity against Trichoderma viride IAM 5061 after 72 hrs by serial sub-cultivation method; type: functional; settings: IAM 5061, 72 h; method in brief: as §1
[19] = test system: Bacillus cereus; test: Antibacterial activity against Bacillus cereus clinical isolate after 72 hrs by serial sub-cultivation method; type: functional; method in brief: as §4
[20] = test system: Fulvia fulva; test: Antifungal activity against Fulvia fulva TK 5318 after 72 hrs by serial sub-cultivation method; type: functional; settings: TK 5318, 72 h; method in brief: as §1
[21] = test system: Pseudomonas aeruginosa; test: Antibacterial activity against Pseudomonas aeruginosa ATCC 27853 after 24 hrs; type: functional; settings: ATCC 27853, 24 h; method in brief: as §2
[22] = test system: Penicillium ochrochloron; test: Antifungal activity against Penicillium ochrochloron ATCC 9112 after 72 hrs by serial sub-cultivation method; type: functional; settings: ATCC 9112, 72 h; method in brief: as §1
[23] = test system: Fulvia fulva; test: Antifungal activity against Fulvia fulva TK 5318 after 72 hrs by serial dilution method; type: functional; settings: TK 5318, 72 h; method in brief: as §3
[24] = test system: Salmonella typhimurium; test: Antibacterial activity against Salmonella Typhimurium ATCC 13311 after 24 hrs; type: functional, Salmonella enterica subsp. enterica serovar Typhimurium; settings: Salmonella enterica, ATCC 13311, 24 h; method in brief: as §2
[25] = test system: Aspergillus versicolor; test: Antifungal activity against Aspergillus versicolor ATCC 11730 after 72 hrs by serial sub-cultivation method; type: functional; settings: ATCC 11730, 72 h; method in brief: as §1
[26] = test system: Staphylococcus aureus; test: Antibacterial activity against Staphylococcus aureus ATCC 6538 after 24 hrs; type: functional; settings: ATCC 6538, 24 h; method in brief: as §2
[27] = test system: Aspergillus niger; test: Antifungal activity against Aspergillus niger ATCC 6275 after 72 hrs by serial sub-cultivation method; type: functional; settings: ATCC 6275, 72 h; method in brief: as §1
[28] = test system: Bacillus cereus; test: Antibacterial activity against Bacillus cereus clinical isolate after 24 hrs; type: functional; method in brief: as §2
[29] = test system: Aspergillus flavus; test: Antifungal activity against Aspergillus flavus ATCC 9643 after 72 hrs by serial sub-cultivation method; type: functional; settings: ATCC 9643, 72 h; method in brief: as §1
[30] = test system: Salmonella typhimurium; test: Antibacterial activity against Salmonella Typhimurium ATCC 13311 after 72 hrs by serial sub-cultivation method; type: functional, Salmonella enterica subsp. enterica serovar Typhimurium; settings: Salmonella enterica, ATCC 13311, 72 h; method in brief: as §4
[31] = test system: Escherichia coli; test: Antibacterial activity against Escherichia coli ATCC 35210 after 24 hrs; type: functional; settings: ATCC 35210, 24 h; method in brief: as §2
[32] = test system: Aspergillus niger; test: Antifungal activity against Aspergillus niger ATCC 6275 after 72 hrs by serial dilution method; type: functional; settings: ATCC 6275, 72 h; method in brief: as §3

MIC [2] [µM] | MIC [3] [µM] | MIC [4] [µM] | MIC [7] [µM] | MIC [9] [µM] | MIC [14] [µM] | MIC [15] [µM] | MIC [17] [µM] | SMILES | MFC [1] [µM] | MBC [5] [µM] | MBC [6] [µM] | MBC [8] [µM] | MBC [10] [µM] | MBC [11] [µM] | MIC [12] [µM] | MBC [13] [µM] | MFC [16] [µM] | MFC [18] [µM] | MBC [19] [µM] | MFC [20] [µM] | other results
16.4 (≈ 7.48 µg/mL) | 43.8 (≈ 20 µg/mL) | 21.9 (≈ 9.99 µg/mL) | 11 (≈ 5.02 µg/mL) | 21.9 (≈ 9.99 µg/mL) | 16.4 (≈ 7.48 µg/mL) | 11 (≈ 5.02 µg/mL) | 11 (≈ 5.02 µg/mL) | O=C1N/C(=N/c2nc(C34CC5CC(CC(C5)C3)C4)cs2)S/C1=C\c1ccccc1Cl | 32.3 (≈ 14.7 µg/mL) | 43.8 (≈ 20 µg/mL) | 43.8 (≈ 20 µg/mL) | 63.7 (≈ 29 µg/mL) | 43.8 (≈ 20 µg/mL) | 43.8 (≈ 20 µg/mL) | 16.4 (≈ 7.48 µg/mL) | 23.8 (≈ 10.9 µg/mL) | 21.9 (≈ 9.99 µg/mL) | 21.9 (≈ 9.99 µg/mL) | 43.8 (≈ 20 µg/mL) | 16.4 (≈ 7.48 µg/mL) | MIC [21]: 21.9 µM (≈ 9.99 µg/mL); MFC [22]: 21.9 µM (≈ 9.99 µg/mL); MIC [23]: 11 µM (≈ 5.02 µg/mL); MIC [24]: 21.9 µM (≈ 9.99 µg/mL); MFC [25]: 21.9 µM (≈ 9.99 µg/mL); MIC [26]: 21.9 µM (≈ 9.99 µg/mL); MFC [27]: 21.9 µM (≈ 9.99 µg/mL); MIC [28]: 21.9 µM (≈ 9.99 µg/mL); MFC [29]: 21.9 µM (≈ 9.99 µg/mL); MBC [30]: 43.8 µM (≈ 20 µg/mL); MIC [31]: 21.9 µM (≈ 9.99 µg/mL); MIC [32]: 11 µM (≈ 5.02 µg/mL)
21.5 (≈ 10 µg/mL) | 43 (≈ 20.1 µg/mL) | 21.5 (≈ 10 µg/mL) | 16.1 (≈ 7.51 µg/mL) | 21.5 (≈ 10 µg/mL) | 16.1 (≈ 7.51 µg/mL) | 16.1 (≈ 7.51 µg/mL) | 10.8 (≈ 5.04 µg/mL) | O=C1N/C(=N/c2nc(C34CC5CC(CC(C5)C3)C4)cs2)S/C1=C\c1ccc([N+](=O)[O-])cc1 | 21.5 (≈ 10 µg/mL) | 43 (≈ 20.1 µg/mL) | 43 (≈ 20.1 µg/mL) | 64.5 (≈ 30.1 µg/mL) | 43 (≈ 20.1 µg/mL) | 43 (≈ 20.1 µg/mL) | 16.1 (≈ 7.51 µg/mL) | 21.5 (≈ 10 µg/mL) | 21.5 (≈ 10 µg/mL) | 21.5 (≈ 10 µg/mL) | 21.5 (≈ 10 µg/mL) | 21.5 (≈ 10 µg/mL) | MIC [21]: 21.5 µM (≈ 10 µg/mL); MFC [22]: 21.5 µM (≈ 10 µg/mL); MIC [23]: 16.1 µM (≈ 7.51 µg/mL); MIC [24]: 21.5 µM (≈ 10 µg/mL); MFC [25]: 21.5 µM (≈ 10 µg/mL); MIC [26]: 16.1 µM (≈ 7.51 µg/mL); MFC [27]: 21.5 µM (≈ 10 µg/mL); MIC [28]: 21.5 µM (≈ 10 µg/mL); MFC [29]: 21.5 µM (≈ 10 µg/mL); MBC [30]: 21.5 µM (≈ 10 µg/mL); MIC [31]: 21.5 µM (≈ 10 µg/mL); MIC [32]: 10.8 µM (≈ 5.04 µg/mL)
